Measured values from the RNAGym collection of RNA variant scans (doi:10.1126/science.aae0568).
Fewer inactive variants are shown than the library holds.

B1: tRNA (parent)
chain: GUUCCGUUGGCGUAAUGGUAACGCGUCUCCCUCCUAAGGAGAAGACUGCGGGUUCGAGUCCCGUACGGAACG

Variants of: B1
Assay: yeast fitness relative to wild type (ratio to wild type); higher = fitter; tRNA-Arg(CCU), competitive growth, 37 C, YPD
Summary of the method: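 Amplicons of the tRNA-Arg(CCU) gene were sequenced, 100-nucleotide paired-end, from the start population and from each end population of a pooled yeast competition. The competition, in six parallel replicates, lasted 24 hours in YPD at 37°C. Fitness relative to wild type was calculated from changes in genotype frequencies. Genotypes had to have ≥ 100 starting reads, and estimates < 0.5 were set to 0.5.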

Point of comparison: C4U C30A C60G, yeast fitness 0.6. Against it:
- C4U C31A A36G G44C — lower, 0.59
- C4U C30A G67C — higher, 0.731
- C4U C27G A45C C55U G67C — lower, ≤ 0.5
- C4U C29G A37C C46G — lower, ≤ 0.5
- C4U C27U G56A — higher, 0.694
- C4U C29U A36U A65U — lower, 0.557
- C4U C30A C46G C49U — lower, 0.57
- C4U C24A U59A — higher, 0.65
- C4U G10A C49A U53A G67A — lower, ≤ 0.5
- C4U C30G A36U A70C — lower, ≤ 0.5
- C4U C55U A57U — lower, 0.536
- C4U G18C A45U G52A A65U — lower, ≤ 0.5
- C4U C27U C33A A45C U54A — lower, ≤ 0.5
- C4U C62G — higher, 0.808
- C4U C62A — higher, 0.85
- C4U C62U — higher, 0.992
- C4U C30A C49U — higher, 0.825
- C4U C34G C49G G68C — lower, ≤ 0.5
- C4U C49U U64A — lower, 0.589
- C4U C30U G48C G68C — lower, ≤ 0.5
- C4U C55A — higher, 0.701
- C4U C55G — higher, 0.636
- C4U G17A G18A C34U G56C — lower, ≤ 0.5
- C4U C49G A70G — higher, 0.602
- C4U G17A A37U U59C — lower, ≤ 0.5
- C4U G18A A21C A65C — lower, ≤ 0.5
- C4U G17A C22U — lower, ≤ 0.5
- C4U G18C C49U C61A — lower, ≤ 0.5
- C4U G10A C24U C61A — higher, 0.623
- C4U G9A C27G U32A G52A — lower, ≤ 0.5
- C4U G12C G51A A65C — lower, ≤ 0.5
- C4U G6A A42C C66U — lower, ≤ 0.5
- C4U C33A C61U — lower, 0.597
- C4U C34U G68C — lower, ≤ 0.5
- C4U C29U C62U U64C A65U — lower, ≤ 0.5
- C4U C24G G50A — lower, ≤ 0.5
- C4U G17A U19G A21G A43G G63A — lower, ≤ 0.5
- C4U G10A U19C C24U — higher, 0.721
- C4U G18A G23C C24G C46G — lower, ≤ 0.5
- C4U G6A C49U — higher, 0.706
- C4U G6A C62G — lower, 0.54
- C4U G10C A15G A20U A21G C33U U47C A57C — lower, ≤ 0.5
- C4U C30U U53G G56C C62G — lower, ≤ 0.5
- C4U C22U U35C G56A A70C — lower, ≤ 0.5
- C4U C27G A45C C55U — lower, 0.559
- C4U G25A A70U — higher, 0.77
- C4U G6C C30G C60U — lower, 0.546
- C4U C49U C55A — lower, ≤ 0.5
- C4U C30A A70G — higher, 0.769
- C4U C30A A70U — higher, 0.799
- C4U C34G C66A — lower, 0.562
- C4U G10A C22U — lower, ≤ 0.5
- C4U G12A A20G C22U C55U A65U — lower, 0.53
- C4U C46A G50A C61U C62U — higher, 1.09
- C4U G23C G39C G44A — lower, ≤ 0.5
- C4U C24A C60G C66U — lower, ≤ 0.5
- C4U C60G A69C — lower, 0.52
- C4U G6A A36C C46U — lower, ≤ 0.5
- C4U C34U U59A — lower, ≤ 0.5
- C4U G10C U35C G41A — lower, ≤ 0.5
- C4U G12A A20G C22U C55U — higher, 0.606
- C4U C27G A45C G58A C62G — lower, ≤ 0.5
- C4U C22G G67A — higher, 0.689
- C4U G9A C11U C34A — lower, ≤ 0.5
- C4U G18A A69U — higher, 0.743
- C4U C55U C61U — higher, 0.673
- C4U C30U — higher, 0.931
- C4U C30G — higher, 0.801
- C4U C24G A57G — lower, ≤ 0.5
- C4U C22U C31U A57U — lower, ≤ 0.5
- C4U G12C U28G U32C C62G — lower, ≤ 0.5
- C4U C24G U35C A57G — lower, ≤ 0.5
- C4U G10A G23C C49A G68C — lower, ≤ 0.5
- C4U C46G A70C — higher, 1.01
- C4U C60G C61U G68A — lower, ≤ 0.5
- C4U G10A C24U C62U — higher, 0.723
- C4U C49U C61G — lower, 0.594
- C4U G10A G51C U59G — lower, ≤ 0.5
- C4U C22U C31U C60G A70G — lower, 0.52
- C4U G23C U26G A36C A37U A42C A45U C60U C66U A70G — higher, 0.634
- C4U C31G C34G A43U G68C A69G — lower, ≤ 0.5
- C4U C22U C33U A42C — higher, 0.668
- C4U C61G C66U A69U — lower, ≤ 0.5
- C4U C55A U64A A65U — lower, ≤ 0.5
- C4U G6A G25A U32C — lower, ≤ 0.5
- C4U C22U C66U — higher, 0.624
- C4U G18C A21G A57C — lower, ≤ 0.5
- C4U G23A U26C — lower, ≤ 0.5
- C4U G18C — higher, 0.651
- C4U C22U C24G A37G — lower, ≤ 0.5
- C4U C22U C31U C60G — lower, 0.545
- C4U C24U C66U A70C — lower, 0.51
- C4U C33A U54G — lower, ≤ 0.5
- C4U C27G U53A — lower, ≤ 0.5
- C4U G17C — higher, 0.709
- C4U G12C — higher, 0.884
- C4U C27U A43G — higher, 0.649
- C4U G10C C60G G67A — lower, ≤ 0.5
- C4U C31U G52C C61A — lower, ≤ 0.5
- C4U C30A A36G — higher, 0.839
- C4U C31U A43G C61A G63A A65U C66G — lower, 0.575
- C4U C30A A42U — lower, 0.529
- C4U C30A A42C — lower, 0.582
- C4U C22G U54A — lower, 0.558
- C4U C27G A45C C55U C66A — lower, ≤ 0.5
- C4U G10A G23C — lower, ≤ 0.5
- C4U C66G — higher, 0.75
- C4U C24U A43G — lower, 0.555
- C4U C29A C31G A42C A45U G51C — lower, ≤ 0.5
- C4U C29U G50A G63A — lower, ≤ 0.5
- C4U G18A G23C C24G — lower, 0.518
- C4U G25A — higher, 0.895
- C4U G18C C46U C60G — lower, ≤ 0.5
- C4U G10C U35C G41A C62G A70U — lower, ≤ 0.5
- C4U C31G — higher, 0.868
- C4U C31A — higher, 0.827
- C4U C30A U64C — higher, 0.92
- C4U C30G C46U G52A A65C — lower, ≤ 0.5
- C4U C49G G68A A70C — higher, 0.606
- C4U C22U G25A C31U C60G A70G — lower, ≤ 0.5
- C4U G9A C29U — lower, 0.567
- C4U G23A C33G C49A U54G A65G — lower, ≤ 0.5
- C4U C24G A43G G63U U64A — lower, ≤ 0.5
- C4U C29A A36C A40U G51A — lower, 0.588
- C4U C29A G52C C55A C61A G68U — lower, ≤ 0.5
- C4U G18A G23C C24G C46G A57G — lower, ≤ 0.5
- C4U G10C U35C G41A C49U — lower, ≤ 0.5
- C4U G23C G39C G44A G67A — lower, ≤ 0.5
- C4U G23A — higher, 0.783
- C4U C24U A36C C62G C66A — lower, ≤ 0.5
- C4U G9A G68A — higher, 0.968
- C4U C24U C31A G56C — higher, 0.63
- C4U G10A C60G C66G A69U — lower, ≤ 0.5
- C4U C34G G63C A69C — lower, ≤ 0.5
- C4U C29U G39C — lower, 0.536
- C4U C49G A57C — lower, ≤ 0.5
- C4U C46G C66G — lower, 0.539
- C4U C55U A69U — higher, 0.745
- C4U C30A U53C A70G — lower, ≤ 0.5
- C4U G12A A20G C22U C62U A65C — lower, ≤ 0.5
- C4U C33G C60G — lower, ≤ 0.5
- C4U G10A A15C — lower, 0.551
- C4U G10C G48C G56C — lower, ≤ 0.5
- C4U C24U G56A C60A — lower, ≤ 0.5
- C4U C60G G67A — lower, ≤ 0.5
- C4U C29U C30G — lower, ≤ 0.5
- C4U G12C U64C A70U — lower, ≤ 0.5
- C4U G9A C33G — higher, 0.639
- C4U G23A U26A A45C — lower, ≤ 0.5
- C4U C46G G51A G52A — lower, ≤ 0.5
- C4U C31A A37C G48A G58C — lower, ≤ 0.5
- C4U G10A A36U — lower, ≤ 0.5
- C4U C24G U26A U28G U47C — lower, ≤ 0.5
- C4U C27U A57U — lower, 0.532
- C4U G25A A36G — higher, 0.641
- C4U G12A A20G C22U C34U A37G — lower, ≤ 0.5
- C4U G6C A14C C24G A45C A57C C61U — lower, ≤ 0.5
- C4U G10U C24U — higher, 0.625
- C4U C27U U53G — lower, ≤ 0.5
- C4U C33G C34G G51C U54C — lower, 0.561
- C4U G10C G17C C27G G38C U54G — lower, ≤ 0.5
- C4U G10C C24G C49U — lower, ≤ 0.5
- C4U C29A C61G A70U — lower, 0.588
- C4U G18C C24U C61G — lower, ≤ 0.5
- C4U G25A A69C — higher, 0.761
- C4U C24U A36C C49U — lower, ≤ 0.5
